Assay results published in publication PMC9298613 (Journal of Food and Drug Analysis, 2018).
One block for each molecule: values may come before it.

Tests used:
CYP3A2 and CYP2D6 = experiment: Hepatic CYP3A2 and CYP2D6 protein expression, summary statements; format: in vivo, Wistar rats; conditions: APZ after single or multiple dosing
Summary of the method: (§1)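 Wistar rats (190–210 g, n = 6/group), food withheld 12 h beforehand. Antipsychotic test compound 3 mg/kg p.o. once on day 15 or daily for 15 days; controls given oral saline for 15 days. After ether euthanasia, liver excised. 25 μg hepatic protein run on 10% SDS gel, transferred to PVDF, primary antibody overnight at 4 °C, HRP secondary 60 min. Chemiluminescence, densitometry, β-actin also probed. Mean ± SD, ANOVA/Dunnett.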

CYP3A2 = experiment: Western blot of hepatic CYP3A2 protein expression; format: in vivo, Wistar rats; conditions: for Reduction of CYP3A2 protein: rat received SA, compared with rats received APZ alone
Summary of the method: as §1

CYP2D6 = experiment: Western blot of hepatic CYP2D6 protein expression; format: in vivo, Wistar rats; conditions: for Reduction of CYP2D6 protein: rat received SA, compared with rats received APZ alone
Summary of the method: as §1

[1] = Pharmacokinetics of APZ in rat plasma; format: in vivo, Wistar rats
[2] = at steady state; cited from earlier work
[3] = multiple dose of APZ 3 mg/kg p.o. 15 days, compared to normal controls, p < 0.05
[4] = single dose of APZ 3 mg/kg p.o., liver, compared with normal controls, p <0.05
[5] = APZ 3 mg/kg p.o. daily for 15 days (multiple doses), with or without SA 20 mg/kg p.o. for 15 days, mean ± SD, n = 6
[6] = Wistar, rat, plasma, po, 3 mg/kg
[7] = administration of SA, in contrast to rats treated with multiple doses of APZ, p <0.05
[8] = animals treated with SA for 15 days, compared to rats treated with a single dose of APZ

SMILES: O=C1CCc2ccc(OCCCCN3CCN(c4cccc(Cl)c4Cl)CC3)cc2N1 [APZ, 7-[4-[4-(2,3-dichlorophenyl)-1-piperazinyl]butoxy]-3,4-dihydrocarbostyril]
Increases in CYP3A2 and CYP2D6 expressions in hepatic tissues (CYP3A2 and CYP2D6): 2–3 folds | Enhancement in liver expression of CYP3A2 (CYP3A2; [3]): 135.29% | Enhancement in CYP3A2 protein expression (CYP3A2; [4]): 90% | Enhancement in liver expression of CYP2D6 (CYP2D6; [3]): 91.17% | Increase in CYP2D6 expression (CYP2D6; [4]): 82% | AUMC 0-∞ [1, 5]: 3443.83 ± 234.17 ng/ml × h^^2 | CL [1, 5]: 2.28 ± 0.09 mL/h/kg | Ke [1, 5]: 0.04 ± 0.005 h⁻¹ | Vd [1, 5]: 0.06501 ± 0.00653 L/kg | Tmax [1, 6]: 8 h | k el [1, 6]: 1.11e-05 s⁻¹ | AUC(0-t) ([1]; Wistar, rat, plasma, po, 3 mg/kg, AUC 0-t, APZ 3 mg/kg p.o. daily for 15 days (multiple doses), with or without SA 20 mg/kg p.o. for 15 days, mean ± SD, n = 6): 122 ± 3.45 ng·h/mL | AUC(0-inf) ([1]; Wistar, rat, plasma, po, 3 mg/kg, AUC 0-∞, APZ 3 mg/kg p.o. daily for 15 days (multiple doses), with or without SA 20 mg/kg p.o. for 15 days, mean ± SD, n = 6): 132 ± 4.85 ng·h/mL | Cmax ([1]; Wistar, rat, plasma, po, 3 mg/kg, Cmax, APZ 3 mg/kg p.o. daily for 15 days (multiple doses), with or without SA 20 mg/kg p.o. for 15 days, mean ± SD, n = 6): 7.08 ± 0.89 ng/mL | MRT inf ([1]; Wistar, rat, plasma, po, 3 mg/kg, MRT 0-∞, APZ 3 mg/kg p.o. daily for 15 days (multiple doses), with or without SA 20 mg/kg p.o. for 15 days, mean ± SD, n = 6): 26.1 ± 1.01 h | half-life ([1]; Wistar, rat, plasma, po, 3 mg/kg, T1/2, APZ 3 mg/kg p.o. daily for 15 days (multiple doses), with or without SA 20 mg/kg p.o. for 15 days, mean ± SD, n = 6): 19.8 ± 2.52 h | APZ converted to the major metabolite DAPZ [2]: about 40%

Reduction in hepatic expression of CYP3A2 (CYP3A2; [7]): 54.68% | Reduction of CYP3A2 hepatic protein (CYP3A2; [8]): 31.57% | Reduction of CYP3A2 protein (CYP3A2; multiple dose study, p <0.05): 73.75% | Reduction of CYP3A2 protein (CYP3A2; single dose study, p <0.05): 50.52% | Reduction in hepatic expression of CYP2D6 (CYP2D6; [7]): 65.76% | Reduction of CYP2D6 hepatic protein (CYP2D6; [8]): 34.06% | Reduction of CYP2D6 protein (CYP2D6; multiple dose study, p <0.05): 71.15% | Reduction of CYP2D6 protein (CYP2D6; single dose study, p <0.05): 53.84% | Change in T1/2 of APZ on co-administration of SA (in words) ([1]; APZ single dose, SA 20 mg/kg p.o. for 15 days, compared with APZ alone): without a significant change
SMILES: COc1cc(C=CC(=O)O)cc(OC)c1O [SA, 3,5-dimethoxy-4-hydroxycinnamic acid]
